Measurements pooled from the literature.
Protocols differ between the studies behind these lines.
PDE5A: cGMP-specific 3',5'-cyclic phosphodiesterase (PDE5A, Homo sapiens, UniProt O76074)
KDM1A: Lysine-specific histone demethylase 1A (KDM1A, Homo sapiens, UniProt O60341)
PFF0160c: Dihydroorotate dehydrogenase (quinone), mitochondrial (PFF0160c, Plasmodium falciparum, UniProt Q08210)
AURKB: Aurora kinase B (AURKB, Homo sapiens, UniProt Q96GD4)
MEP1A: Meprin A subunit alpha (MEP1A, Homo sapiens, UniProt Q16819)
PPO3: PPO3 (Agaricus bisporus, UniProt C7FF04)
ARAF: Serine/threonine-protein kinase A-Raf (ARAF, Homo sapiens, UniProt P10398)

Structure (SMILES)	target	test	setting	IC50
COc1ccc(C2=NN(C3CCCCCC3)C(=O)[C@@H]3CC=CC[C@H]23)cc1-c1ccc(C(N)=O)cc1 (relative stereo)	PDE5A	enzyme activity, inhibitor		> 10 µM
CCCSc1nc(Sc2nncs2)c2nnn(CCO)c2n1	KDM1A	enzyme activity, inhibitor, fluorescence		1.05 µM
O=C1[C@H]2Cc3c([nH]c4ccccc34)[C@@H](c3cccnc3)N2C(=O)N1c1ccc(Cl)cc1	PDE5A	enzyme activity, inhibitor, FP		4.99 µM
Cc1cc(Nc2ccc(Cl)cc2)n2nc(CCN)nc2n1	PFF0160c	enzyme activity, inhibitor		> 10 µM
CCN1C(=O)[C@H]2Cc3c([nH]c4ccccc34)[C@@H](c3ccc(OC)c(OC)c3)N2C1=O	PDE5A	enzyme activity, inhibitor, FP		5.11 µM
CCCSc1nc(Sc2nnnn2C)c2nnn(C3CCCC3)c2n1	KDM1A	enzyme activity, inhibitor, fluorescence		0.413 µM
O=C(c1ccc2ccncc2c1)N1CCC2CC1CN2C(=O)c1n[nH]c(=O)c2ccccc12 (stereo not drawn)	Poly [ADP-ribose] polymerase 1 (PARP1, Homo sapiens, UniProt P09874)	enzyme activity, inhibitor		1.42 µM
N#CC(C(=O)c1ccc(Cl)cc1Cl)=C1NC(=O)c2ccc(OCc3ccc4c(c3)OCO4)cc2N1	Cytoplasmic dynein 1 heavy chain 1 (DYNC1H1, Homo sapiens, UniProt Q14204)	ATPase activity, inhibitor		130 µM
CNCCOc1nc2nc(C)cc(Nc3ccc(Cl)cc3)n2n1	PFF0160c	enzyme activity, inhibitor		> 10 µM
O=C(Nc1ccn(Cc2ccc(O)cc2C(F)(F)F)n1)c1c(F)cccc1F	Transient receptor potential cation channel subfamily A member 1 (TRPA1, Homo sapiens, UniProt O75762)	ion current, inhibitor		> 10 µM
CCCCc1ccc(-c2ccc(-c3cc(C(=O)O)c4cccc([N+](=O)[O-])c4n3)o2)cc1	Eukaryotic initiation factor 4A-I (EIF4A1, Homo sapiens, UniProt P60842)	ATPase activity, inhibitor, absorbance		27.5 µM
Cc1cc(Nc2cccc(Cl)c2)n2[nH]c(=O)nc2n1	PFF0160c	enzyme activity, inhibitor		> 10 µM
COc1ccc2c(Oc3ccc4c(C(=O)Nc5ccccc5N)cccc4c3)ccnc2c1	AURKB	enzyme activity, inhibitor		0.009 µM
O=C(CCN(Cc1ccncc1)Cc1ccc2c(c1)OCO2)NO	MEP1A	enzyme activity, inhibitor		0.474 µM
Cc1cc(Nc2cccc(Cl)c2)n2nc(CC(C)C)nc2n1	PFF0160c	enzyme activity, inhibitor		> 10 µM
Cc1ccc(C(C)C)cc1NC(=O)COC(=O)c1ccc(O)cc1O	PPO3	enzyme activity, inhibitor		1.8 µM
Cc1cc(Nc2ccc(S(F)(F)(F)(F)F)cc2)n2nc(CC(C)C)nc2n1	PFF0160c	enzyme activity, inhibitor		> 10 µM
CN1C(=O)c2c(nn(Cc3ccc(-c4cccc(F)n4)cc3)c2Nc2ccccc2)N2C1=N[C@@H]1CCC[C@@H]12	PDE5A	enzyme activity, inhibitor		> 0.1 µM
O=C(CCN(Cc1ccc2c(c1)OCO2)Cc1ccc(Cl)c(O)c1F)NO	MEP1A	enzyme activity, inhibitor		0.159 µM
CN(C)C/C=C/C(=O)Nc1cccc(C(=O)Nc2ccc(Nc3nccc(-c4cccnc4)n3)cc2)c1	Serine/threonine-protein kinase Nek3 (NEK3, Homo sapiens, UniProt P51956)	enzyme activity, inhibitor, radiometric		0.185 µM
Cc1cc(Nc2ccc(C(F)(F)F)cc2)n2nc(OCCN)nc2n1	PFF0160c	enzyme activity, inhibitor		> 10 µM

Structure (SMILES)	target	test	setting	IC50
N[C@@]1(C(=O)O)CC[C@]12CC[C@H]2C(=O)O	Glutamate racemase (Helicobacter pylori J99, UniProt Q9ZLT0)	enzyme activity, inhibitor		18000 µM
COc1cc2c(cc1OC)-c1c/c(=N\c3c(C)cc(C)cc3C)n(C)c(=O)n1CC2	PDE5A	enzyme activity, inhibitor, FP		3.4 µM
O=C1Nc2ccc(I)cc2/C1=C/c1cc(Br)c(O)c(Br)c1	ARAF	enzyme activity, inhibitor, radiometric		0.0154 µM
CC[C@@H](C(=O)Nc1ccc(C(N)=O)c(F)c1)n1cc(OC)c(-c2cc(Cl)ccc2-n2cc(C(F)(F)F)nn2)cc1=O	Vitamin K-dependent protein C (PROC, Homo sapiens, UniProt P04070)	enzyme activity, inhibitor		> 10 µM
CC(=O)Nc1ccc(N=Nc2c(N)nc(N)nc2N)cc1	PPO3	enzyme activity, inhibitor, absorbance		29.8 µM
Cc1ccc(C(C)C)cc1NC(=O)COC(=O)c1cccc(O)c1	PPO3	enzyme activity, inhibitor		11 µM
CNCCOc1nc2nc(C)cc(Nc3cccc(Cl)c3)n2n1	PFF0160c	enzyme activity, inhibitor		> 10 µM
CCCS(=O)(=O)Nc1ccc(F)c(C(=O)c2c[nH]c3ncc(Cl)cc23)c1F	ARAF	enzyme activity, inhibitor	lysate	0.022 µM
CCOCc1nc(O)c(-c2nnc(Cc3ccc(Cl)cn3)o2)c(O)c1-c1c(OC)cccc1OC	Adenosine receptor A2a (ADORA2A, Homo sapiens, UniProt P29274)	ligand displacement, radioligand		> 30 µM
CC(C)(C)N1C(=O)[C@H]2Cc3c([nH]c4ccccc34)[C@H](c3cccnc3)N2C1=O	PDE5A	enzyme activity, inhibitor, FP		4.75 µM
CC(C)C[C@H]1CC(=O)N[C@@H](C)C(=O)N[C@@H](CCCCCC(=O)O)C(=O)N[C@@H](Cc2c[nH]c3ccccc23)C(=O)N1	Histone deacetylase 2 (HDAC2, Homo sapiens, UniProt Q92769)	enzyme activity, inhibitor		0.2 µM
CNc1cc(Nc2ccc(C(F)(F)F)cc2)n2ncnc2n1	PFF0160c	enzyme activity, inhibitor		7.4 µM
CN1CCN(c2ccc(Nc3ncc4cc(C#N)c(=O)n(C5CCCC5)c4n3)cc2)CC1	ARAF	enzyme activity, inhibitor		0.566 µM
C#CCSc1nc(Sc2nnnn2-c2ccccc2)c2nnn(Cc3cccc(Cl)c3)c2n1	KDM1A	enzyme activity, inhibitor, fluorescence		0.074 µM
CNCCc1nc2nc(C)cc(Nc3ccc(Cl)cc3)n2n1	PFF0160c	enzyme activity, inhibitor		> 10 µM
Nc1nc(N)c(N=Nc2ccc([N+](=O)[O-])cc2)c(N)n1	PPO3	enzyme activity, inhibitor, absorbance		40.6 µM
COc1ccc([C@@H]2c3[nH]c4ccccc4c3C[C@H]3C(=O)N(C(C)(C)C)C(=O)N23)cc1OC	PDE5A	enzyme activity, inhibitor, FP		6.21 µM
C[C@@H]1Cc2ccccc2N1C(=O)NCCCCN(C)[C@@H]1Cc2cccc3[nH]c(=O)n(c23)C1	5-hydroxytryptamine receptor 2A (HTR2A, Homo sapiens, UniProt P28223)	ligand displacement, radioligand		3.7 µM
CC(C)(C)n1nc(-c2ccc3nc(OC4CC4)ccc3c2)c(C(N)=O)c1N	AURKB	cell-free assay, inhibitor		> 10 µM
CCN1C(=O)[C@@H]2Cc3c([nH]c4ccccc34)[C@@H](c3cccnc3)N2C1=O	PDE5A	enzyme activity, inhibitor, FP		0.15 µM
Cc1ccc(C(C)C)cc1NC(=O)COC(=O)c1cc(O)cc(O)c1	PPO3	enzyme activity, inhibitor		20.2 µM
